22 compounds from ChEMBL document CHEMBL1153380, “Discovery of potent and orally active 3-alkoxy-5-phenoxy-N-thiazolyl benzamides as novel allosteric glucokinase activators” (Bioorg Med Chem, 2009) can be followed below.

Data set [1] has as its target T1, Hexokinase-4 (Homo sapiens, UniProt P35557).
T1 sequence (P35557 whole entry): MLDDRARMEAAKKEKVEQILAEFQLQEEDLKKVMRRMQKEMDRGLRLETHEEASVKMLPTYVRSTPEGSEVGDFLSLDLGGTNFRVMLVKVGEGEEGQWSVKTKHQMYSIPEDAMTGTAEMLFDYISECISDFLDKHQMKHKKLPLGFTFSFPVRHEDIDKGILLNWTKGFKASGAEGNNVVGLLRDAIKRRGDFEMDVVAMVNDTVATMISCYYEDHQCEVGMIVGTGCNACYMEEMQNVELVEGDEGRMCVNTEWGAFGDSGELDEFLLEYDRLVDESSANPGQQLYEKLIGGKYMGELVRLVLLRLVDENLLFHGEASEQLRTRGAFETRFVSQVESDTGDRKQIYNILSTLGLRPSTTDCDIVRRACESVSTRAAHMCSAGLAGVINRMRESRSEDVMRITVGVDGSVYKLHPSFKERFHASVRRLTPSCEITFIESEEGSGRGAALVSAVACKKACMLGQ
Description: Activation of flag-tagged human recombinant liver glucokinase expressed in Escherichia coli by glucose-6-phosphate dehydrogenase coupled continuous spectrophotometric assay in presence of 2.5 mM glucose.

In data set [2] the target is T1, Hexokinase-4. Nature of the data set: Activation of flag-tagged human recombinant liver glucokinase expressed in Escherichia coli by glucose-6-phosphate dehydrogenase coupled continuous spectrophotometric assay in presence of 10 mM glucose.
Data set [3] has as its system Mus musculus. Nature of the data set: Glucose lowering effect in normal-fed ICR mouse assessed as decrease in plasma glucose AUC level at 30 mg/kg, po. On the set-up: dose 30 mg/kg. Type of data set: functional, organism-based. The essentials: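 Mice given a single oral dose in 0.5% methylcellulose vehicle. Blood glucose measured just before dosing and at 0.5, 1, 1.5, 2, 3 and 4 h after dosing.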

A short description of data set [4]: AUC (0 to infinity) in Sprague-Dawley rat at 1 mg/kg, iv. The settings on record: plasma. More on the design: time infinity, dose 1 mg/kg, route intravenous. The data set is classed as ADME, organism-based.
Data set [5] is described as follows: Total clearance in Sprague-Dawley rat at 1 mg/kg, iv. The data set is classed as ADME, organism-based. The note with it: in vivo. On the set-up: dose 1 mg/kg, route intravenous.
Data set [6] in a line: Half life in Sprague-Dawley rat at 1 mg/kg, iv. The data set is classed as ADME, organism-based. More on the design: dose 1 mg/kg, route intravenous. The settings on record: in vivo.
Data set [7] in a line: Volume of distribution at steady state in Sprague-Dawley rat at 1 mg/kg, iv. Type of data set: ADME, organism-based. On the set-up: dose 1 mg/kg, route intravenous. The note with it: in vivo, read-out: Vdss.
Data set [8] in a line: AUC (0 to infinity) in Sprague-Dawley rat at 3 mg/kg, po. The settings on record: plasma. The data set is classed as ADME, organism-based. More on the design: time infinity, dose 3 mg/kg, route oral.
Data set [9] in a line: Cmax in Sprague-Dawley rat at 3 mg/kg, po. The settings on record: in vivo. Type of data set: ADME, organism-based. On the set-up: dose 3 mg/kg, route oral.
The nature of data set [10]: Tmax in Sprague-Dawley rat at 3 mg/kg, po. Type of data set: ADME, organism-based. On the set-up: dose 3 mg/kg, route oral. The settings on record: in vivo.
Data set [11] can be described thus: Oral bioavailability in Sprague-Dawley rat at 3 mg/kg. The note with it: in vivo. The data set is classed as ADME, organism-based.
For data set [12], the system named is Rattus norvegicus. Description: Glucose lowering effect in overnight-fasted po dosed Wistar rat assessed as decrease in glucose AUC level administered 30 mins before oral glucose challenge by OGTT. Type of data set: functional, organism-based. The method in brief: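 Rats dosed orally in 0.5% methylcellulose vehicle, then given an oral glucose challenge (2 g/kg) 30 min later. Plasma glucose measured just before and after the challenge. Glucose AUC used as read-out.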

SMILES strings stand for the structures. Activity calls are given as the source filed them.

With `Cc1csc(NC(=O)c2cccc(Oc3ccccc3C)c2)n1`, the results for the EC50 in data set [1] and in data set [2] were 3200 nM and 820 nM, respectively.
Take `Cc1csc(NC(=O)c2cccc(Oc3ccccc3S(C)(=O)=O)c2)n1`: the EC50 – broadly, the concentration that produces a half-maximal response – amounted to 5500 nM in [1] and 1100 nM in data set [2].
`COc1cc(Oc2ccccc2S(C)(=O)=O)cc(C(=O)Nc2nc(C)cs2)c1`: the EC50 in data set [1] worked out at 11000 nM; in [2] it was 1900 nM.
The corresponding values for `Cc1csc(NC(=O)c2cc(Oc3ccccc3)cc(Oc3cccc(S(C)(=O)=O)c3)c2)n1` are 1100 nM and 940 nM.
With `Cc1csc(NC(=O)c2cccc(Oc3ccc(S(C)(=O)=O)cc3)c2)n1`, the EC50 in data set [1] stood at 29000 nM; in [2] it was 3400 nM.
For the compound `Cc1cccc(Oc2cccc(C(=O)Nc3nc(C)cs3)c2)c1`, the concentration giving a half-maximal response (EC50) is 8200 nM in data set [1] and 2300 nM in [2].
For the compound `Cc1csc(NC(=O)c2cccc(Oc3ccccc3)c2)n1`, the EC50 in data set [1] came to 19000 nM; in data set [2], 800 nM.
Consider `Cc1csc(NC(=O)c2cc(Oc3ccccc3)cc(Oc3ccccc3S(C)(=O)=O)c2)n1`, for which the figures for the EC50 in data set [1] and in [2] were 1100 nM and 610 nM, respectively.
The like results for `Cc1ccc(Oc2cccc(C(=O)Nc3nc(C)cs3)c2)cc1` were, in that order, 5900 nM and 6400 nM.
In the case of `Cc1csc(NC(=O)c2cc(Oc3ccc(S(C)(=O)=O)cc3)cc(OC(C)C)c2)n1`, in data set [3], the outcome was Active. Also, the AUC(0-inf) (commonly the area under the concentration-time curve extrapolated to infinity) in [4] was determined as 9.7 µM·h; in data set [8] it was 12 µM·h. Besides, the clearance (in general, the rate of elimination divided by the concentration) in data set [5] was 4.1 mL/min/kg. Besides, the half-life (as a rule, the time needed for the level to fall by half in the phase considered) in data set [6] is 1.1 h. The Vd in [7] stood at 0.4 L/kg. In [9], the Cmax (in general, the maximum level reached in the sampled fluid or tissue) was 2900 nM. Besides, the Tmax (usually the time from dosing to the highest level) in data set [10] came out at 1 h. Moreover, the bioavailability (usually the share of a dose that reaches the circulation, judged against a reference dose that is usually intravenous) in [11] amounted to 40%. Besides, in data set [12], the Activity result is “Dose-dependent effect”. Besides, the results for the EC50 in data set [1] and in data set [2] were 330 nM and 130 nM, respectively.
Consider `Cc1csc(NC(=O)c2cccc(Oc3cccc(S(C)(=O)=O)c3)c2)n1`, for which the EC50 in data set [1] worked out at 18000 nM; in data set [2], 1100 nM.
As to `Cc1csc(NC(=O)c2cc(Oc3ccccc3S(C)(=O)=O)ccc2Oc2ccccc2)n1`, the EC50 in data set [1] and in data set [2] was above 30000 nM throughout.
For `Cc1csc(NC(=O)c2cc(Oc3ccccc3S(C)(=O)=O)ccc2OC(C)C)n1`, the EC50 in data set [1] and in data set [2] was above 30000 nM each time.
As to `Cc1csc(NC(=O)c2cc(Oc3cccc(S(C)(=O)=O)c3)cc(OC(C)C)c2)n1`, the concentration giving a half-maximal response (EC50) is 1100 nM in data set [1] and 90 nM in data set [2].
The corresponding values for `Cc1csc(NC(=O)c2cc(Oc3ccccc3S(C)(=O)=O)cc(OC(C)C)c2)n1` are 2100 nM and 440 nM.
The like results for `COc1ccccc1Oc1cccc(C(=O)Nc2nc(C)cs2)c1` were, in that order, 2200 nM and 490 nM.
The like results for `CCOc1ccccc1Oc1cccc(C(=O)Nc2nc(C)cs2)c1` were, in that order, 5400 nM and 1900 nM.
Take `Cc1csc(NC(=O)c2cccc(Oc3ccccc3F)c2)n1`: the EC50 amounted to 2400 nM in data set [1] and 450 nM in data set [2].
The corresponding values for `CCOc1cc(Oc2ccccc2S(C)(=O)=O)cc(C(=O)Nc2nc(C)cs2)c1` are 2400 nM and 2100 nM.
The like results for `Cc1csc(NC(=O)c2cccc(Oc3cccc(F)c3)c2)n1` were, in that order, 6300 nM and 2200 nM.
As for `Cc1csc(NC(=O)c2cccc(Oc3ccc(F)cc3)c2)n1`, the EC50 in data set [1] is 21000 nM; in data set [2] it was 4200 nM.
In the case of `Cc1csc(NC(=O)c2cc(Oc3ccccc3)cc(Oc3ccc(S(C)(=O)=O)cc3)c2)n1`, the figures for the EC50 in data set [1] and in [2] were 420 nM and 350 nM, respectively.
